Legend:
Streptococcus pneumoniae [1] = test: Antimicrobial activity against atypical Streptococcus pneumoniae L25 with parC Lys137Asn mutation by broth dilution method
Streptococcus pneumoniae [2] = test: Antimicrobial activity against atypical Streptococcus pneumoniae L27 with parC Ser52Gly, Asn91Asp, Glu135Asp mutation by broth dilution method
Streptococcus pneumoniae [3] = test: Antimicrobial activity against atypical Streptococcus pneumoniae L11 with parC Ser52Gly, Asn91Asp, Glu135Asp mutation by broth dilution method
Streptococcus oralis [4] = test: Antimicrobial activity against Streptococcus oralis ATCC 10557 with gyrA Ser114Gly, and parC Ser52Gly, Asn91Asp mutation by broth dilution method; assay type: functional
Procedure, shortened: (§1)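 Ciprofloxacin and levofloxacin MICs were determined by broth dilution following CLSI (formerly NCCLS) guidance. S. pneumoniae ATCC 6303 and ATCC 49619 served as control strains. Reference strains were S. mitis ATCC 49456 and S. oralis ATCC 10557. The clinical isolates came from patients at a Hong Kong teaching hospital.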

Streptococcus oralis [5] = test: Antimicrobial activity against Streptococcus oralis HK575 with gyrA Ser114Gly, Leu155Val and parC Ser52Gly, Asn91Asp, Pro140Ser mutation by broth dilution method; assay type: functional; procedure, shortened: as §1
Streptococcus oralis [6] = test: Antimicrobial activity against Streptococcus oralis HK232 with gyrA Ser114Gly, and parC Ser52Gly, Asn91Asp mutation by broth dilution method; assay type: functional; procedure, shortened: as §1
Streptococcus oralis [7] = test: Antimicrobial activity against Streptococcus oralis HK417 with gyrA Ser114Gly, and parC Ser52Gly, Asn91Asp mutation by broth dilution method; assay type: functional; procedure, shortened: as §1
Streptococcus oralis [8] = test: Antimicrobial activity against Streptococcus oralis HK496 with gyrA Ser114Gly, and parC Ser52Gly, Asn91Asp mutation by broth dilution method; assay type: functional; procedure, shortened: as §1
Streptococcus oralis [9] = test: Antimicrobial activity against Streptococcus oralis HK553 with gyrA Ser114Gly, and parC Ser52Gly, Asn91Asp mutation by broth dilution method; assay type: functional; procedure, shortened: as §1
Streptococcus oralis [10] = test: Antimicrobial activity against Streptococcus oralis HK62 with gyrA Ser114Gly, and parC Ser52Gly, Asn91Asp mutation by broth dilution method; assay type: functional; procedure, shortened: as §1
Streptococcus oralis [11] = test: Antimicrobial activity against Streptococcus oralis HK122 with gyrA Ser114Gly, and parC Ser52Gly, Asn91Asp mutation by broth dilution method; assay type: functional; procedure, shortened: as §1
Streptococcus oralis [12] = test: Antimicrobial activity against Streptococcus oralis HK123 with gyrA Ser114Gly, and parC Ser52Gly, Asn91Asp mutation by broth dilution method; assay type: functional; procedure, shortened: as §1
Streptococcus oralis [13] = test: Antimicrobial activity against Streptococcus oralis HK271 with gyrA Ser114Gly, and parC Ser52Gly, Asn91Asp mutation by broth dilution method; assay type: functional; procedure, shortened: as §1
Streptococcus oralis [14] = test: Antimicrobial activity against Streptococcus oralis HK300 with gyrA Ser114Gly, and parC Ser52Gly, Asn91Asp mutation by broth dilution method; assay type: functional; procedure, shortened: as §1
Streptococcus oralis [15] = test: Antimicrobial activity against Streptococcus oralis HK312 with gyrA Ser114Gly, and parC Ser52Gly, Asn91Asp mutation by broth dilution method; assay type: functional; procedure, shortened: as §1
Streptococcus oralis [16] = test: Antimicrobial activity against Streptococcus oralis HK51with gyrA Ser114Gly, and parC Ser52Gly, Asn91Asp mutation by broth dilution method; assay type: functional; procedure, shortened: as §1
Streptococcus oralis [17] = test: Antimicrobial activity against Streptococcus oralis HK299 with gyrA Ser114Gly, and parC Ser52Gly, Asn91Asp mutation by broth dilution method; assay type: functional; procedure, shortened: as §1
Streptococcus oralis [18] = test: Antimicrobial activity against Streptococcus oralis HK579 with gyrA Ser114Gly, and parC Ser52Gly, Asn91Asp mutation by broth dilution method; assay type: functional; procedure, shortened: as §1
Streptococcus oralis [19] = test: Antimicrobial activity against Streptococcus oralis HK587 with gyrA Ser114Gly, and parC Ser52Gly, Asn91Asp mutation by broth dilution method; assay type: functional; procedure, shortened: as §1
Streptococcus oralis [20] = test: Antimicrobial activity against Streptococcus oralis HK386 with gyrA Ser114Gly, and parC Ser52Gly, Asn91Asp mutation by broth dilution method; assay type: functional; procedure, shortened: as §1
Streptococcus oralis [21] = test: Antimicrobial activity against Streptococcus oralis HK619 with gyrA Ser114Gly, and parC Ser52Gly, Asn91Asp mutation by broth dilution method; assay type: functional; procedure, shortened: as §1
Streptococcus oralis [22] = test: Antimicrobial activity against Streptococcus oralis HK816 with gyrA Ser81Leu, Ser114Gly and parC Ser52Gly, Ser79Tyr, Asn91Asp mutation by broth dilution method; assay type: functional; procedure, shortened: as §1
Streptococcus oralis [23] = test: Antimicrobial activity against Streptococcus oralis HK754 with gyrA Ser81Leu, Ser114Gly, gyrB Ser494Thr, parC Ser52Gly, Asp83Tyr, Asn91Asp and parE Arg447Ser mutation by broth dilution method; assay type: functional; procedure, shortened: as §1
Streptococcus mitis [24] = test: Antimicrobial activity against Streptococcus mitis ATCC 49456 with gyrA Ser114Gly, and parC Ser52Gly, Asn91Asp, Glu135Asp mutation by broth dilution method; assay type: functional; procedure, shortened: as §1
Streptococcus mitis [25] = test: Antimicrobial activity against Streptococcus mitis HK260 with gyrA Ser114Gly, and parC Ser52Gly, Asn91Asp mutation by broth dilution method; assay type: functional; procedure, shortened: as §1
Streptococcus mitis [26] = test: Antimicrobial activity against Streptococcus mitis HK141 with gyrA Ser114Gly, and parC Ser52Gly, Asn91Asp mutation by broth dilution method; assay type: functional; procedure, shortened: as §1
Streptococcus mitis [27] = test: Antimicrobial activity against Streptococcus mitis HK188 with gyrA Ser114Gly, and parC Ser52Gly, Asn91Asp, Glu135Asp mutation by broth dilution method; assay type: functional; procedure, shortened: as §1
Streptococcus mitis [28] = test: Antimicrobial activity against Streptococcus mitis HK651 with gyrA Ser114Gly, and parC Ser52Gly, Asn91Asp mutation by broth dilution method; assay type: functional; procedure, shortened: as §1
Streptococcus mitis [29] = test: Antimicrobial activity against Streptococcus mitis HK137453 with gyrA Ser114Gly, and parC Ser52Gly, Asn91Asp mutation by broth dilution method; assay type: functional; procedure, shortened: as §1
Streptococcus mitis [30] = test: Antimicrobial activity against Streptococcus mitis HK680 with gyrA Ser114Gly, and parC Ser52Gly, Asn91Asp mutation by broth dilution method; assay type: functional; procedure, shortened: as §1
Streptococcus mitis [31] = test: Antimicrobial activity against Streptococcus mitis HK125807 with gyrA Ser114Gly, and parC Ser52Gly, Asn91Asp mutation by broth dilution method; assay type: functional; procedure, shortened: as §1
Streptococcus mitis [32] = test: Antimicrobial activity against Streptococcus mitis HK467 with gyrA Ser114Gly, Leu155Val and parC Ser52Gly, Asn91Asp, mutation by broth dilution method; assay type: functional; procedure, shortened: as §1
Streptococcus mitis [33] = test: Antimicrobial activity against Streptococcus mitis HK666 with gyrA Ser114Gly, and parC Ser52Gly, Asn91Asp, Glu135Asp mutation by broth dilution method; assay type: functional; procedure, shortened: as §1
Streptococcus mitis [34] = test: Antimicrobial activity against Streptococcus mitis HK135786 with gyrA Ser114Gly, and parC Ser52Gly, Asn91Asp mutation by broth dilution method; assay type: functional; procedure, shortened: as §1
Streptococcus mitis [35] = test: Antimicrobial activity against Streptococcus mitis HK29 with gyrA Ser114Gly, and parC Ser52Gly, Asn91Asp mutation by broth dilution method; assay type: functional; procedure, shortened: as §1
Streptococcus mitis [36] = test: Antimicrobial activity against Streptococcus mitis HK677 with gyrA Ser81Leu, Ser114Gly, gyrB Ser494Thr, parC Ser52Gly, Asp83Tyr, Asn91Asp and parE Arg447Ser mutation by broth dilution method; assay type: functional; procedure, shortened: as §1
Streptococcus pneumoniae [37] = test: Antimicrobial activity against Streptococcus pneumoniae L5 with parE Ile460Val mutation by broth dilution method
Streptococcus pneumoniae [38] = test: Antimicrobial activity against Streptococcus pneumoniae L6 with gyrA Ser81Phe, parC Lys137Asn and parE Ile460Val mutation by broth dilution method
Streptococcus pneumoniae [39] = test: Antimicrobial activity against Streptococcus pneumoniae L12 with gyrA Ser81Phe, parC Ser79 Phe and parE Ile460Val mutation by broth dilution method
Streptococcus pneumoniae [40] = test: Antimicrobial activity against Streptococcus pneumoniae L13 with parC Asp83Tyr and parE Ile460Val mutation by broth dilution method
Streptococcus pneumoniae [41] = test: Antimicrobial activity against Streptococcus pneumoniae L14 with parC Lys137Asn and parE Ile460Val mutation by broth dilution method
Streptococcus pneumoniae [42] = test: Antimicrobial activity against Streptococcus pneumoniae L15 with parC Asp83Asn Lys137Asn and parE Ile460Val mutation by broth dilution method
Streptococcus pneumoniae [43] = test: Antimicrobial activity against Streptococcus pneumoniae L22 with parC Lys137Asn and parE Ile460Val mutation by broth dilution method
Streptococcus pneumoniae [44] = test: Antimicrobial activity against Streptococcus pneumoniae L24 with gyrA Ser81Phe, gyrB Ser494Thr, parC Asp83Asn, Lys137Asn and parE Ile460Val mutation by broth dilution method
Streptococcus viridans [45] = test: Antimicrobial activity against Viridans streptococcus L2 with gyrA Ser114Gly, gyrB Ser494Thr and parC Ser52Gly, Asn91Asp mutation by broth dilution method; assay type: functional; procedure, shortened: as §1
Streptococcus viridans [46] = test: Antimicrobial activity against Viridans streptococcus L7 with gyrA Ser114Gly, gyrB Ser494Thr and parC Ser52Gly, Asn91Asp mutation by broth dilution method; assay type: functional; procedure, shortened: as §1
Streptococcus viridans [47] = test: Antimicrobial activity against Viridans streptococcus L16 with gyrA Ser114Gly, gyrB Ser494Thr and parC Ser52Gly, Asn91Asp mutation by broth dilution method; assay type: functional; procedure, shortened: as §1
Streptococcus viridans [48] = test: Antimicrobial activity against Viridans streptococcus L17 with gyrA Ser114Gly, gyrB Ser494Thr and parC Ser52Gly, Asn91Asp mutation by broth dilution method; assay type: functional; procedure, shortened: as §1
Streptococcus viridans [49] = test: Antimicrobial activity against Viridans streptococcus L18 with gyrA Ser114Gly, Asp142Asn, gyrB Ser494Thr and parE Ile460Val mutation by broth dilution method; assay type: functional; procedure, shortened: as §1
Streptococcus viridans [50] = test: Antimicrobial activity against Viridans streptococcus L19 with gyrA Ser114Gly, gyrB Ser494Thr, parC Ser52Gly, Asn91Asp and parE Ile460Val mutation by broth dilution method; assay type: functional; procedure, shortened: as §1
Streptococcus viridans [51] = test: Antimicrobial activity against Viridans streptococcus L21 with gyrB Ser494Thr and parC Lys137Asn mutation by broth dilution method; assay type: functional; procedure, shortened: as §1
Streptococcus viridans [52] = test: Antimicrobial activity against Viridans streptococcus L26 gyrA Ser81Phe and parC Lys137Asn mutation by broth dilution method; assay type: functional; procedure, shortened: as §1
Streptococcus pneumoniae [53] = test: Antimicrobial activity against atypical Streptococcus pneumoniae L3 with parC Lys137Asn mutation by broth dilution method
Streptococcus pneumoniae [54] = test: Antimicrobial activity against atypical Streptococcus pneumoniae L8 with parC Ser52Gly, Phe55His, Ser58Gly, Asn91Asp, Lys197Asn mutation by broth dilution method
Streptococcus pneumoniae [55] = test: Antimicrobial activity against atypical Streptococcus pneumoniae L9 with gyrA Ser114Gly, gyrB Ser494Thr and parC Lys137Asn mutation by broth dilution method
Streptococcus pneumoniae [56] = test: Antimicrobial activity against atypical Streptococcus pneumoniae L10 with gyrA Ser81Phe and parC Lys197Asn mutation by broth dilution method
Streptococcus pneumoniae [57] = test: Antimicrobial activity against atypical Streptococcus pneumoniae L4 by broth dilution method
Streptococcus pneumoniae [58] = test: Antimicrobial activity against atypical Streptococcus pneumoniae L1 with gyrA Ser81Phe and parC Ser79Phe, Glu96Asp, Lys197Asn mutation by broth dilution method

Measured: MIC

O=C(O)c1cn(C2CC2)c2cc(N3CCNCC3)c(F)cc2c1=O [CIPROFLOXACIN]
128 µg/mL: Streptococcus oralis [23] | Streptococcus mitis [36]
> 32 µg/mL: Streptococcus pneumoniae [58]
64 µg/mL: Streptococcus pneumoniae [39]
16 µg/mL: Streptococcus viridans [51] | Streptococcus viridans [52]
< 0.5 µg/mL: Streptococcus mitis [25]
32 µg/mL: Streptococcus oralis [22]
2 µg/mL: Streptococcus oralis [4] | Streptococcus oralis [6] | Streptococcus oralis [7] | Streptococcus oralis [8] | Streptococcus oralis [9] | Streptococcus mitis [29] | Streptococcus mitis [30] | Streptococcus mitis [31] | Streptococcus mitis [32] | Streptococcus mitis [33]
1 µg/mL: Streptococcus oralis [5] | Streptococcus mitis [24] | Streptococcus mitis [26] | Streptococcus mitis [27] | Streptococcus mitis [28]
≥ 16 µg/mL: Streptococcus pneumoniae [44]
4 µg/mL: Streptococcus pneumoniae [1] | Streptococcus pneumoniae [2] | Streptococcus oralis [10] | Streptococcus oralis [11] | Streptococcus oralis [12] | Streptococcus oralis [13] | Streptococcus oralis [14] | Streptococcus oralis [15] | Streptococcus oralis [16] | Streptococcus oralis [17] | Streptococcus oralis [18] | Streptococcus oralis [19] | Streptococcus oralis [20] | Streptococcus oralis [21] | Streptococcus mitis [34] | Streptococcus mitis [35] | Streptococcus pneumoniae [37] | Streptococcus pneumoniae [40] | Streptococcus pneumoniae [41] | Streptococcus pneumoniae [43] | Streptococcus viridans [45] | Streptococcus viridans [46] | Streptococcus viridans [47] | Streptococcus viridans [48] | Streptococcus viridans [49] | Streptococcus viridans [50] | Streptococcus pneumoniae [53] | Streptococcus pneumoniae [55] | Streptococcus pneumoniae [56] | Streptococcus pneumoniae [57]
8 µg/mL: Streptococcus pneumoniae [3] | Streptococcus pneumoniae [38] | Streptococcus pneumoniae [42] | Streptococcus pneumoniae [54]
